Bioassay records deposited in PubChem by several laboratories.
Compounds with a hit are over-represented: about 4.6% of the library has one in this group of screens.
UCH37 inh: blocks the human deubiquitinase UCH37; purified proteasome/UCH37, Ub-AMC cleavage fluorescence; inhibition, % (no concentration beside the values); actives 0.33% (n = 330,000); AID 588478;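 active = mean inhibition over replicate wells above about 20%, limit read from the data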;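 note: 0% = compound-free wells with enzyme and 100% = wells lacking proteasome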
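system = Proteasome-associated human UCH37 deubiquitinase | amount = 0.15 nM proteasome as dispensed | medium = pH 7.4 Tris-HCl (50 mM) with ovalbumin, ATP-MgCl2, DTT | incubation = 30 min preincubation with enzyme, 25 min cleavage at room temperature | detection = AMC fluorescence 355/460 nm | read-out basis = percent inhibition | controls = no-proteasome and no-compound wells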
Rtt109 HAT inh: inhibitors of Candida albicans Rtt109/Vps75 histone acetyltransferase. Q5AAJ8. purified Rtt109/Vps75, ThioGlo CoA-SH fluorescence, 4 h. inhibition, % at 34.9 µM. actives 0.16% (n = 330,000). AID 540336;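 active = inhibition of at least 50% in every replicate; inconclusive = best replicate reaches 50% inhibition but some replicates fall short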
FAS TE block: blocks the thioesterase domain of human fatty acid synthase | P49327 | recombinant FAS-TE, OMFH fluorogenic substrate, fluorescence endpoint | inhibition, % at 15 µM | actives 0.67% (n = 360,000) | AID 602261;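 active = compounds whose normalised, plate-corrected inhibition of enzyme fluorescence in the single-dose primary screen is 50% or more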;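 note: 0% = DMSO with enzyme and 100% = substrate without enzyme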
M18AAP inhibitor: blocks P. falciparum M18 aspartyl aminopeptidase; actives 1.2% (n = 290,000); inhibition, % at 7.35 µM; recombinant PfM18AAP, H-Glu-NHMec fluorogenic cleavage;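 active = inhibition above the campaign mean inhibition over all tested compounds plus 3 SD, cut at about 28% in these data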;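 note: 0% = plate median of test compound wells and 100% = 2 mM ZnCl2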
HDAC3 inhib: blocks human histone deacetylase 3 | O15379 | recombinant HDAC3, fluorogenic peptide/trypsin coupled, fluorescence | inhibition, % at 8.3 µM | actives 0.15% (n = 320,000); in the data active = inhibition above about 26%, passing the limit was not always enough; inconclusive = no clear call, values can overlap the other calls
ALR H2O2 inh: human ALR oxidase inhibition via reduced H2O2 | AID 485317 | P55789 | inhibition, % (test concentration not listed) | purified ALR, DTT oxidation, H2O2 HRP-luminol luminescence | actives 3.8% (n = 290,000);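 active = mean replicate inhibition above about 79%, with every replicate also reaching it, limit read from the data; inconclusive = only one of the two criteria met; inactive = mean below limit and not every replicate reaching it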
FAS-TE conf: confirmation of human fatty acid synthase thioesterase inhibitors; shares compounds with FAS TE block; recombinant FAS-TE, OMFH fluorogenic substrate, fluorescence; inhibition, % at 15 µM; actives 45% (n = 2,300); AID 624325;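 active = compounds inhibiting the enzyme by at least 50% at 15 µM in any one of the replicates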;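 note: 0% = enzyme with DMSO only and 100% = wells lacking enzyme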
* hit, by the source's call; ? = inconclusive; / = not tested or not shown.

SMILES	UCH37 inh	Rtt109 HAT inh	FAS TE block	M18AAP inhibitor	HDAC3 inhib	ALR H2O2 inh	FAS-TE conf
CC(=O)N1N=C(c2ccc(Br)cc2)CC1c1cccc([N+](=O)[O-])c1 (stereo unspecified)	/	/	62*	/	/	/	49*
Cc1cc(-c2nnc(CSc3nnc(NC(=O)c4ccc(C(C)(C)C)cc4)s3)o2)ccc1[N+](=O)[O-]	2	-1	75*	-5	3	/	10
C/C(C=NNC(=O)CSc1nnc(SCc2ccccc2)s1)=C\c1ccco1	6	/	/	/	/	/	/
CCn1c(Cl)c(C=O)s/c1=N\S(=O)(=O)c1ccccc1	/	13	76*	-39	/	37	33
CCOc1ccccc1NC(=O)c1nc(S(=O)(=O)Cc2ccccc2)ncc1Cl	3	6	60*	-43	/	96*	59*
CC(=O)Nc1ccc(C=NNC(=O)c2cc(-c3ccco3)nc3ccccc23)cc1	-13	/	/	/	/	/	/
CCCCCCCCCCCCN1[C@@H](CC(=O)OC)c2cc(C(F)(F)F)ccc2S1(=O)=O	3	0	27	/	-2	-5	/
CCOc1cc(/C=N/N=C/c2ccc(O)c(OCC)c2)ccc1O	/	8	0	-1	2	7	/
CC(=NNC(=O)c1cc(C)oc1C)c1ccc(N2CCOCC2)cc1	0	/	/	/	/	/	/
COc1cc(C(=O)NC(=S)Nc2ccccc2[N+](=O)[O-])cc(OC)c1OC	1	-9	65*	6	5	11	25
CC(=NNc1ccc([N+](=O)[O-])cc1)c1ccc(-n2nncc2C(C)(C)C)cc1	6	/	/	/	/	/	/
Cc1ccc(NC(=O)CSc2ncnc3ccccc23)cc1S(=O)(=O)N1CCCCC1	3	3	11	-1	9	59	/
COc1ccc(N2CCN(C(=O)c3ccc(C(C)(C)C)cc3)CC2)cc1	1	15	2	-15	-1	-7	/
O=[N+]([O-])c1c(Nc2ccccc2O)ccc2nonc12	7	4	2	5	2	10	/
O=C(COC(=O)CSc1ccc([N+](=O)[O-])cc1)NC1CCCCCCC1	5	/	5	/	6	-9	/
O=C1[C@@H]2[C@@H](CN3CN(c4ccccc4)N=C(c4ccccc4)[C@@]23c2ccccc2)C(=O)N1c1ccccc1	/	9	57*	/	/	/	15
Cc1cccc(N2CCN(S(=O)(=O)c3ccc4c(c3)CC(C)N4C(=O)C3CC3)CC2)c1C (stereo unspecified)	2	-5	65*	-9	-3	-5	14
CC(Cn1cnc([N+](=O)[O-])n1)=NNC(=O)c1ccncc1	1	/	/	/	/	/	/
COc1ccc(C=NNC(=O)c2ccccc2OC)cc1COc1ccc(C)cc1	-2	/	/	/	/	/	/
Cc1csc(NC(=O)C2CCN(S(=O)(=O)c3ccc4c(c3)oc(=O)n4C)CC2)n1	6	1	59*	3	-1	2	68*
CC(=NN1CCN(c2ccc(Cl)cc2)CC1)c1ccco1	1	/	/	/	/	/	/
COc1ccc2nc(NC(=O)c3ccc([N+](=O)[O-])o3)sc2c1	3	-4	58*	-3	0	-16	51*
O=C(/C=C/c1cc([N+](=O)[O-])ccc1OC(F)F)NCc1ccc(Cl)cc1	4	8	80*	7	8	/	88*
N#Cc1cc(N)c(Nc2ccccc2)cc1C#N	-14	-5	27	-3	7	61	/
COc1ccc(C(=O)NCCNc2ncc(C(F)(F)F)cc2Cl)cc1[N+](=O)[O-]	-2	0	53*	6	5	-1	47*
SMILES	UCH37 inh	Rtt109 HAT inh	FAS TE block	M18AAP inhibitor	HDAC3 inhib	ALR H2O2 inh	FAS-TE conf
O=C(Cn1cc([N+](=O)[O-])ccc1=O)NCC1COc2ccccc2O1 (stereo unspecified)	9	-3	52*	/	/	/	55*
CS(=O)(=O)c1cc([N+](=O)[O-])c(Sc2nc3ccccc3[nH]2)c([N+](=O)[O-])c1	7	1	51*	-97	-4	-26	32
COc1ccccc1NC(=O)c1nc(S(=O)(=O)Cc2ccccc2)ncc1Cl	/	-2	55*	-76	4	4	19
Cc1cccc(NC2=C/C(=N/S(=O)(=O)c3cccs3)c3ccccc3C2=O)c1	/	-1	39	-2	5	/	/
C[C@H](NC(=O)c1nc[nH]c1C(=O)N[C@@H](CCCCNC(=O)OC(C)(C)C)C(=O)OC(C)(C)C)C(=O)OC(C)(C)C	4	11	73*	/	?	-8	62*
CC1CCN(C(=O)COC(=O)c2cc([N+](=O)[O-])ccc2N2CCOCC2)CC1	9	/	71*	/	7	-10	82*
CN(C)S(=O)(=O)c1ccc(N2CCCC2)c(C(=O)Nc2nc3ccc(F)cc3s2)c1	0	4	71*	0	-1	-17	22
CCCN(CC(=O)Nc1ccc(F)c(F)c1F)C(=O)c1cc([N+](=O)[O-])ccc1N1CCOCC1	5	-1	54*	/	2	0	52*
Cc1ccc(-n2c(Cc3cccn3C)nnc2SCC(=O)Nc2ccc3c(c2)OCO3)cc1	4	19	-1	9	0	-1	/
CC1(C)C2CC=C(C=Nn3cnnc3)C1C2 (stereo unspecified)	-1	/	/	/	/	/	/
CN(N=Cc1cc([N+](=O)[O-])ccc1O)c1ccccc1	-1	/	/	/	/	/	/
O=C(COC(=O)c1cc([N+](=O)[O-])ccc1N1CCOCC1)Nc1ncc(Cl)cc1Cl	8	4	54*	7	10	-5	71*
Cc1cc(C)c2[nH]c(=O)c(CN(Cc3cccs3)C(=S)NCc3ccco3)cc2c1	-1	-11	62*	0	-1	2	27
Cc1cc(C(F)(F)F)n(-c2nc(C(=O)NN=Cc3ccc(F)cc3)cs2)n1	5	/	/	/	/	/	/
COCc1cc(C)nc(SCC[N+](C)(C)CC(=O)Nc2ccccc2)c1C#N	1	-1	53*	-1	2	-1	63*
COc1ccc(OC)c(C=NNC(=O)c2ccc(=O)[nH]n2)c1	11	/	/	/	/	/	/
Cc1ccc(C=NNC(=O)C(C)NC(=O)c2ccccc2)cc1 (stereo unspecified)	5	/	/	/	/	/	/
COc1ccc(C(=O)C(C)N(C(=O)c2ccc(Cl)cc2Cl)N2C(=O)C3C4C=CC(C4)C3C2=O)cc1 (stereo unspecified)	5	2	60*	-9	3	-5	9
